From ChEMBL document CHEMBL2417496, “Novel selective inhibitors of aminopeptidases that generate antigenic peptides” (Bioorg Med Chem Lett, 2013)
Activity calls are given as the source filed them. The calls are words filed in the database; no cut-off is given here.

How the values were obtained:
[1] = target: T1, Endoplasmic reticulum aminopeptidase 2 (Homo sapiens, UniProt Q6P179); assay: Inhibition of recombinant ERAP2 (unknown origin) expressed in baculovirus-infected Hi5 insect cells assessed as L-Arginyl-7-amido-4-methyl coumarin hydrolysis to 7-amido-4-methyl coumarin after 5 to 10 mins by fluorescence assay
[2] = target: T1, Endoplasmic reticulum aminopeptidase 2; assay: Inhibition of recombinant ERAP2 (unknown origin) expressed in baculovirus-infected Hi5 insect cells assessed as L-Arginyl-7-amido-4-methyl coumarin hydrolysis to 7-amido-4-methyl coumarin at 50 to 100 uM after 5 to 10 mins by fluorescence assay relative to control
In short: (§1)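 ERAP2 was made as a recombinant protein in baculovirus-infected Hi5 insect cells and purified by affinity chromatography. Activity was monitored fluorogenically as the rate of R-AMC hydrolysis. Inhibitor was titrated, and inhibition was also examined at 50 μM and across 50–100 μM.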

[3] = target: Endoplasmic reticulum aminopeptidase 1 (Homo sapiens) (UniProt Q9NZ08); assay: Inhibition of recombinant ERAP1 (unknown origin) expressed in baculovirus-infected Hi5 insect cells assessed as L-Leucine-7-amido-4-methyl coumarin hydrolysis to 7-amido-4-methyl coumarin at 50 uM after 5 to 10 mins by fluorescence assay
In short: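 ERAP1 was made as a recombinant protein in Hi5 insect cells infected with recombinant baculovirus and affinity-purified to homogeneity. Activity was followed as the kinetics of hydrolysis of the fluorogenic substrate L-AMC. Inhibitor was titrated at increasing amounts, and single-point inhibition was checked at 50 μM.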

[4] = target: T1, Endoplasmic reticulum aminopeptidase 2; assay: Inhibition of recombinant ERAP2 (unknown origin) expressed in baculovirus-infected Hi5 insect cells assessed as L-Arginyl-7-amido-4-methyl coumarin hydrolysis to 7-amido-4-methyl coumarin at 50 uM after 5 to 10 mins by fluorescence assay; in short: as §1
[5] = target: T2, Leucyl-cystinyl aminopeptidase (Homo sapiens, UniProt Q9UIQ6); assay: Inhibition of human recombinant IRAP expressed in HeLa cells assessed as L-Leucine-7-amido-4-methyl coumarin hydrolysis to 7-amido-4-methyl coumarin after 5 to 10 mins by fluorescence assay; type: cell-based
[6] = target: T2, Leucyl-cystinyl aminopeptidase; assay: Inhibition of human recombinant IRAP expressed in HeLa cells assessed as L-Leucine-7-amido-4-methyl coumarin hydrolysis to 7-amido-4-methyl coumarin at 50 to 100 uM after 5 to 10 mins by fluorescence assay relative to control; type: cell-based

T2 sequence (Q9UIQ6 whole entry): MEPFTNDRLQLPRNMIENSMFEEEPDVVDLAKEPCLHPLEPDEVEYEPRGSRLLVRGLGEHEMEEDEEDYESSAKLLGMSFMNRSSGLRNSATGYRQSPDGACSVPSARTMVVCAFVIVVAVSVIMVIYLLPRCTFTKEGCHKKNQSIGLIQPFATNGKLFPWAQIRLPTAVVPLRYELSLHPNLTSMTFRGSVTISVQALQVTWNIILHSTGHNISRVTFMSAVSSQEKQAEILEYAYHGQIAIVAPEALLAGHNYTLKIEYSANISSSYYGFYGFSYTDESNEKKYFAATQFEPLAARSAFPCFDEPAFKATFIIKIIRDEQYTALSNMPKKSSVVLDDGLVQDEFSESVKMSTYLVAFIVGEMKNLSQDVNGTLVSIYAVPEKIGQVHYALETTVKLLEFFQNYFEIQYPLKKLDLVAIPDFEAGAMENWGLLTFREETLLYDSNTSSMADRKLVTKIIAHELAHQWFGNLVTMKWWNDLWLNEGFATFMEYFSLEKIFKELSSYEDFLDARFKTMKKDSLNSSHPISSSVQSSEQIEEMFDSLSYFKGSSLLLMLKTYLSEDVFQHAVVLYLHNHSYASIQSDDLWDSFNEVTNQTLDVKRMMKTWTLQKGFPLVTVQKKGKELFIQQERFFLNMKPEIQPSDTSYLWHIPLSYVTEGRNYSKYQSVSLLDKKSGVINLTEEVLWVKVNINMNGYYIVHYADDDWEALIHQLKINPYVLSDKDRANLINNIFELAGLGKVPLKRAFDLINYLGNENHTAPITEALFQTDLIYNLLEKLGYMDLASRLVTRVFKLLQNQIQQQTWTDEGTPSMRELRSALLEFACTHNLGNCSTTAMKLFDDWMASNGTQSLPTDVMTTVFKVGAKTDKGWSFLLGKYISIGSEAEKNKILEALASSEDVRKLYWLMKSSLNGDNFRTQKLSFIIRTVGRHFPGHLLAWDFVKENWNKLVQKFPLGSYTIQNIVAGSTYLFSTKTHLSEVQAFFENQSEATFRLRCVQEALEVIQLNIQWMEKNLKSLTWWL
T1 sequence (Q6P179 whole entry): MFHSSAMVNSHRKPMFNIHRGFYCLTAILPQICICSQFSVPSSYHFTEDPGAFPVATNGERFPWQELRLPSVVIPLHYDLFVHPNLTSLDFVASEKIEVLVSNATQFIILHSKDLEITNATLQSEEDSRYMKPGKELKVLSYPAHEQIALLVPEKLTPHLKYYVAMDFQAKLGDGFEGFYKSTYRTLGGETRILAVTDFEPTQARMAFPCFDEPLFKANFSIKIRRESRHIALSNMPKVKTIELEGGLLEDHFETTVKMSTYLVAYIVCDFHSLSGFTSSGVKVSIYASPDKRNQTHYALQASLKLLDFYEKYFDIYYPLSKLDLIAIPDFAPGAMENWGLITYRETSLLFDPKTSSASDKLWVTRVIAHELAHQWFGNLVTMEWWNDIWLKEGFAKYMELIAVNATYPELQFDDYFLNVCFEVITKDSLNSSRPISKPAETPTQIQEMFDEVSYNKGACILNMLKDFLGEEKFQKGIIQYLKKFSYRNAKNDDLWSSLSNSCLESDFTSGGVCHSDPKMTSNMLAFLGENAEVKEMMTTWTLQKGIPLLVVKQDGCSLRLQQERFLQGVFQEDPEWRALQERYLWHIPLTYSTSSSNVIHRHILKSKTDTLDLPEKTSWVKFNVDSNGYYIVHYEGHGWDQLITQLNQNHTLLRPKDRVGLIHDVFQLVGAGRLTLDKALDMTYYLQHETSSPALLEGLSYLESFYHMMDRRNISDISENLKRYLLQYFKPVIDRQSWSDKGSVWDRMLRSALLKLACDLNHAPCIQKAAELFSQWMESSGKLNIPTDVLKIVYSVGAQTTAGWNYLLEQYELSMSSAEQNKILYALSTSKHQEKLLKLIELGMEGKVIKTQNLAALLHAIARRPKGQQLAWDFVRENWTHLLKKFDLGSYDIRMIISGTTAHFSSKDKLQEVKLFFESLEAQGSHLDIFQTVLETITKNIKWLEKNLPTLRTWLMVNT
Sequence of Endoplasmic reticulum aminopeptidase 1 (Homo sapiens) (Q9NZ08 whole entry): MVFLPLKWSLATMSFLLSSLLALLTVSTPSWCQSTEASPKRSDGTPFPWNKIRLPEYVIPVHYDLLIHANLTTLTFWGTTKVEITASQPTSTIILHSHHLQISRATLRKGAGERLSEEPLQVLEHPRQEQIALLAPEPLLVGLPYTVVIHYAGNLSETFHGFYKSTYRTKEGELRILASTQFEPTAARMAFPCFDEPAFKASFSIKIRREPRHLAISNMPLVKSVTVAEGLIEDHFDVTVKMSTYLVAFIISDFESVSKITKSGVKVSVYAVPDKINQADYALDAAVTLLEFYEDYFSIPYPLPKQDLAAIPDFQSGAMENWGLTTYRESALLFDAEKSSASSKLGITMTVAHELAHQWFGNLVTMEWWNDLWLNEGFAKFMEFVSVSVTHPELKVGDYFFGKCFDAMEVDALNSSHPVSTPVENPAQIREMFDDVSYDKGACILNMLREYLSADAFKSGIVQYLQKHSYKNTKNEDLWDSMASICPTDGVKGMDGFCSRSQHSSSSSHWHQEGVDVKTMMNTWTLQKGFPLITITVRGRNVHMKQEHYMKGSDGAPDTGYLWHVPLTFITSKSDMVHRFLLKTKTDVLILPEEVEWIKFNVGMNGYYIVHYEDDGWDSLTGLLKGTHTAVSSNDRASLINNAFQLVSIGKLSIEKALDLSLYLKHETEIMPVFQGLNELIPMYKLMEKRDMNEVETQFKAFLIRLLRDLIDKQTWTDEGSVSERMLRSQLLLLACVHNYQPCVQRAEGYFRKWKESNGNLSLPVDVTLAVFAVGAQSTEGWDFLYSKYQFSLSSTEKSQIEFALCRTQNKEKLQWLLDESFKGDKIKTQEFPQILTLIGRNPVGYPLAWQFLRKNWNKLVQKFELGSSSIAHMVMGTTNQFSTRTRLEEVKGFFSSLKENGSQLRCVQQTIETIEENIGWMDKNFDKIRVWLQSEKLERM

IC50 [1] [µM] | inhibition [2] [%] | inhibition [3] | inhibition [4] | IC50 [5] [µM] | inhibition [6] [%] | Structure (SMILES)
> 100 | < 20 |  |  |  |  | COC(=O)[C@H](Cc1ccc(O)cc1)NC(=O)c1ccc(N)c(NC(=O)[C@@H](N)CCc2ccccc2)c1
> 100 | < 20 | inactive |  |  |  | COC(=O)c1ccc(N)c(NC(=O)[C@@H](N)CCc2ccccc2)c1
 |  | inactive | inactive |  |  | COC(=O)[C@H](C)NC(=O)c1ccc(N)c(NC(=O)[C@@H](N)CCc2ccccc2)c1
 |  | inactive | inactive |  |  | COC(=O)[C@H](CCCNC(=N)N)NC(=O)c1ccc(N)c(NC(=O)[C@@H](N)CCc2ccccc2)c1
 |  | inactive | inactive | > 100 | < 20 | CC(C)[C@H](NC(=O)c1ccc(N)c(NC(=O)[C@@H](N)CCc2ccccc2)c1)C(=O)O
 |  | inactive | inactive |  |  | COC(=O)[C@@H](NC(=O)c1ccc(N)c(NC(=O)[C@@H](N)CCc2ccccc2)c1)[C@@H](C)O
> 100 | < 20 | inactive |  | > 100 | < 20 | Nc1ccc(C(=O)O)cc1NC(=O)[C@@H](N)CCc1ccccc1
 |  | inactive |  |  |  | Nc1ccc(C(=O)N[C@@H](Cc2c[nH]c3ccccc23)C(=O)OCc2ccccc2)cc1NC(=O)[C@@H](N)CCc1ccccc1
